Source: ChEMBL document CHEMBL1130202, “Biologically active heteroarotinoids exhibiting anticancer activity and decreased toxicity” (J Med Chem, 1997)
Activity calls are given as the source filed them. No cut-off for these calls is given here.

Legend:
Mus musculus [1] = organism: Mus musculus; test: Effect of compound on serum Alkaline phosphatase levels in mice at mid dose 1 on day 65; assay type: functional
Outline: (§1)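 Male B6D2F1 mice dosed daily by oral gavage in corn oil at low, mid 1, mid 2 or high dose. Blood sampled on set days (8, 29, 36, 65) for clinical chemistry, serum alkaline phosphatase and triglycerides. Group mean ± SD reported as % relative to vehicle 1; significance p < 0.05 versus corn oil vehicle.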

Mus musculus [2] = organism: Mus musculus; test: Effect of compound on serum triglycerides levels in mice at mid dose 1 on day 8; assay type: functional
Outline: (§2)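 Male B6D2F1 mice were gavaged daily with compound in corn oil at low, mid 1, mid 2 or high dose. Serum triglycerides and circulating white blood cells were measured on the stated day (8, 29, 36, 65). Values are group mean ± SD expressed as % relative to corn-oil vehicle, with significance at p ≤ 0.05.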

Mus musculus [3] = organism: Mus musculus; test: Fracture incidence in mouse at mid dose 1; 0/8
Mus musculus [4] = organism: Mus musculus; test: Enlarged spleen in Gross pathological observations in mice with hypervitaminosis A at low dose with gross observations/total number of mice in group; 0/16; assay type: functional, organism-based
Mus musculus [5] = organism: Mus musculus; test: Avoiding pressure on limbs in mice at high dose with Hypervitaminosis; 4/16; assay type: functional, organism-based; details: Limb
Mus musculus [6] = organism: Mus musculus; test: Effect of compound on serum triglycerides levels in mice at mid dose 1 on day 36; assay type: functional; outline: as §2
Mus musculus [7] = organism: Mus musculus; test: Enlarged spleen in Gross pathological observations in mice with hypervitaminosis A at mid dose 1 with gross observations/total number of mice in group; 1/16; assay type: functional, organism-based
Mus musculus [8] = organism: Mus musculus; test: Enlarged lymph in gross pathological observations in mice with hypervitaminosis A in mice at high dose with gross observations/total number of mice in group; 1/16; assay type: functional, organism-based
Mus musculus [9] = organism: Mus musculus; test: Effect of compound on serum Alkaline phosphatase levels in mice at high dose on day 65; assay type: functional; outline: as §1
Mus musculus [10] = organism: Mus musculus; test: Compound total dose to termination (day 25/65) in mid dose 1; assay type: functional
Outline: (§3)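 Male B6D2F1 mice given daily oral gavage in corn oil; dosages increased during the study (day 30 or day 51 depending on compound). Cumulative dose in mg/kg administered up to termination (day 65, or day 25 for TTNPB 0.01/0.05 mg/kg/day groups).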

Mus musculus [11] = organism: Mus musculus; test: Skin scaling in mice at mid dose 2 with Hypervitaminosis; 0/16; assay type: functional, organism-based
Outline: (§4)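 Male B6D2F1 mice were dosed daily by gavage in corn oil and observed for skin scaling of the ears, mouth, nose, eyelids, feet, tail or ventral body. Results are given as affected animals over animals in the group, with the day of first observation.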

Mus musculus [12] = organism: Mus musculus; test: Effect of compound on Spleen to body weight ratios in mice at high dose on day 65; assay type: functional
Outline: (§5)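 Male B6D2F1 mice dosed daily by gavage with compound in corn oil; vehicle 1 (corn oil) controls run to termination on day 65. Low, mid 1, mid 2 and high dose groups, with dosage increases partway through the study. Organ-to-body weight ratios (×1000) taken at necropsy on day 65, reported as mean ± SD for 4 to 8 animals and as % difference from vehicle.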

Mus musculus [13] = organism: Mus musculus; test: Fracture incidence in mouse at low dose; 0/8
Mus musculus [14] = organism: Mus musculus; test: (§6) Mortality rate in mice in mid dose 1; assay type: functional
Outline: (§7)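 Male B6D2F1 mice given compound daily by gavage in corn oil at the stated dose levels, with corn oil vehicle controls. Deaths counted as animals found dead or sacrificed moribund, with day(s) of death recorded. Heteroarotinoid groups ran to day 65 and low-dose reference groups to day 25.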

Mus musculus [15] = organism: Mus musculus; test: Compound total dose to termination (day 25/65) in high dose; assay type: functional; outline: as §3
Mus musculus [16] = organism: Mus musculus; test: Effect of compound on white blood cells levels in mice at mid dose 2 on day 65; assay type: functional; outline: as §2
Mus musculus [17] = organism: Mus musculus; test: Enlarged lymph in gross pathological observations in mice with hypervitaminosis A at low dose with gross observations/total number of mice in group; 1/16; assay type: functional, organism-based
Mus musculus [18] = organism: Mus musculus; test: Skin scaling in mice at low dose with Hypervitaminosis; 0/16; assay type: functional, organism-based; outline: as §4
Mus musculus [19] = organism: Mus musculus; test: Effect of compound on right testicle to body weight ratios in mice at high dose on day 65; assay type: functional; outline: as §5
Mus musculus [20] = organism: Mus musculus; test: Fracture incidence in mouse at mid dose 2; 4/8
Mus musculus [21] = organism: Mus musculus; test: Effect of compound on serum triglycerides levels in mice at low dose on day 8; assay type: functional; outline: as §2
Mus musculus [22] = organism: Mus musculus; test: Compound total dose to termination (day 25/65) in low dose; assay type: functional; outline: as §3
Mus musculus [23] = organism: Mus musculus; test: Enlarged spleen in Gross pathological observations in mice with hypervitaminosis A at high dose with gross observations/total number of mice in group; 0/16; assay type: functional, organism-based
Mus musculus [24] = organism: Mus musculus; test: Compound total dose to termination (day 25/65) in mid dose 2; assay type: functional; outline: as §3
Mus musculus [25] = organism: Mus musculus; test: Effect of compound on white blood cells levels in mice at high dose on day 65; assay type: functional; outline: as §2
[26] = as §6; assay type: ADME; details: mouse, in vivo; outline: as §7
[27] = Mortality rate in mice in low dose; assay type: ADME; details: mouse, in vivo; outline: as §7
Mus musculus [28] = organism: Mus musculus; test: Effect of compound on serum Alkaline phosphatase levels in mice at high dose on day 29; assay type: functional; outline: as §1
Mus musculus [29] = organism: Mus musculus; test: Effect of compound on serum Alkaline phosphatase levels in mice at mid dose 2 on day 36; assay type: functional; outline: as §1
Mus musculus [30] = organism: Mus musculus; test: Effect of compound on white blood cells levels in mice at mid dose 1 on day 65; assay type: functional; outline: as §2
Mus musculus [31] = organism: Mus musculus; test: Compound toxicity determined by total dose to termination (day 25/65) in mid dose 2; assay type: functional
Mus musculus [32] = organism: Mus musculus; test: Enlarged spleen in Gross pathological observations in mice with hypervitaminosis A at high dose with gross observations/total number of mice in group; 4/16; assay type: functional, organism-based
Mus musculus [33] = test: Avoiding pressure on limbs at 0.01 mg/kg/day dose in mice hypervitaminosis; 0/16; assay type: functional, organism-based; details: Limb
Mus musculus [34] = test: Average number of fractures per mouse at 0.1 mg/kg/day
Mus musculus [35] = test: Enlarged spleen in Gross pathological observations with hypervitaminosis A at 0.8 mg/kg/day dose with gross observations/total number of animals in group; 0/16; assay type: functional, organism-based
Mus musculus [36] = test: Effect of compound on Spleen to body weight ratios in mice at 0.4 mg/kg/day dose on day 65; dead by day 65; assay type: functional, organism-based; outline: as §5
Mus musculus [37] = test: Fracture incidents in mouse at 0.1 mg/kg/day
Mus musculus [38] = test: Avoiding pressure on limbs at 0.4 mg/kg/day dose in mice with hypervitaminosis; 0/16; assay type: functional, organism-based; details: Limb
Mus musculus [39] = test: Calculated 30-day maximally tolerated dose based on 10% weight loss in mice at 0.05 mg/kg/day; assay type: functional
Mus musculus [40] = test: Enlarged lymph in gross pathological observations with hypervitaminosis A at 0.1 mg/kg/day dose with gross observations/total number of animals in group'' 16/16; assay type: functional, organism-based
Mus musculus [41] = test: Effect of compound on right testicle to body weight ratios in mice at 0.05 mg/kg/day dose; all the animals died by day 65; assay type: functional, organism-based
[42] = Mortality rate in mice at 0.2 mg/kg/day; range (8-19); assay type: ADME, organism-based; details: mouse, in vivo; outline: as §7
Mus musculus [43] = test: Effect of compound on Spleen to body weight ratios in mice at 0.8 mg/kg/day dose on day 65; dead by day 65; assay type: functional, organism-based; outline: as §5
Mus musculus [44] = test: Enlarged lymph in gross pathological observations with hypervitaminosis A in mice at 0.8 mg/kg/day dose with gross observations/total number of animals in group; 8/16; assay type: functional, organism-based
Mus musculus [45] = organism: Mus musculus; test: Enlarged spleen in Gross pathological observations in mice with hypervitaminosis A at mid dose 1 with gross observations/total number of mice in group; 0/16; assay type: functional, organism-based

Row | SMILES | Activity (Mus musculus [1]) | Activity (Mus musculus [2]) | Activity (Mus musculus [3]) | Activity (Mus musculus [4]) | Activity (Mus musculus [6]) | Activity (Mus musculus [8]) | Activity (Mus musculus [9]) | Total dose (Mus musculus [10]) | Activity (Mus musculus [11]) | Activity (Mus musculus [12]) | Activity (Mus musculus [13]) | Total dose (Mus musculus [15]) | Activity (Mus musculus [16]) | Activity (Mus musculus [17]) | Activity (Mus musculus [18]) | Activity (Mus musculus [19]) | Activity (Mus musculus [21]) | Total dose (Mus musculus [22]) | Activity (Mus musculus [23]) | Total dose (Mus musculus [24]) | further results
1 | CC(/C=C/C=C(\C)c1ccc2c(c1)C(C)(C)CCO2)=C\C(=O)O | 127.1 | 97.2 | inactive | inactive | 202.8 | inactive | 156.8 | 414.2 mg/kg | inactive | 3 | inactive | 3106.5 mg/kg | 4.51 | inactive | inactive | 3 | 96.8 | 207.1 mg/kg | inactive | 828.4 mg/kg | Activity (Mus musculus [5]): Weak activity; Activity (Mus musculus [7]): inactive; Mortality (Mus musculus [14]): 0 day of death; Activity (Mus musculus [20]): Weak activity; Activity (Mus musculus [25]): 3.7
2 | C/C(=C\c1ccc(C(=O)O)cc1)c1ccc2c(c1)C(C)(C)CCO2 | 123.1 |  |  |  |  |  |  |  |  |  |  |  | 6.55 |  |  |  |  |  |  |  | Mortality [26]: 0 day of death; Mortality [27]: 0 day of death; Activity (Mus musculus [28]): 103.1; Activity (Mus musculus [29]): 93.3; Activity (Mus musculus [30]): 5.46; Total dose (Mus musculus [31]): 588.4 mg/kg; Activity (Mus musculus [32]): Weak activity
3 | C/C(=C\c1ccc(C(=O)O)cc1)c1ccc2c(c1)C(C)(C)CCC2(C)C |  |  |  |  |  |  |  |  |  |  |  |  |  |  |  |  |  |  |  |  | Activity (Mus musculus [33]): inactive; Activity (Mus musculus [34]): 2; Activity (Mus musculus [35]): inactive; Activity (Mus musculus [36]): Toxic; Activity (Mus musculus [37]): 5.7; Activity (Mus musculus [38]): inactive; Max tolerated dose (Mus musculus [39]): 1 µg/kg; Activity (Mus musculus [40]): Active; Activity (Mus musculus [41]): Toxic; Mortality [42]: 6 day of death; Activity (Mus musculus [43]): Toxic; Activity (Mus musculus [44]): Weak activity
4 | CC(/C=C/C=C(\C)c1ccc2c(c1)C(C)(C)CCS2)=C\C(=O)O |  | 97.6 | inactive | inactive | 212.7 | inactive | 159 | 414.2 mg/kg | inactive | 2.6 | inactive | 3106.5 mg/kg |  | inactive | inactive | 2.7 | 97.5 | 207.1 mg/kg | inactive | 828.4 mg/kg | Mortality [26]: 1 day of death; Mortality [27]: 0 day of death; Activity (Mus musculus [28]): 94.6; Activity (Mus musculus [29]): 75.6; Activity (Mus musculus [45]): inactive; Activity (Mus musculus [25]): 4.18
